Rows were chosen to be rich in hits. Some 4.5% of all compounds tested hit in one or more screens of this group.
TAAR1 antag – human TAAR1 antagonists, primary screen, Fluo-8 calcium fluorescence, CHO RD-HGA16 cells | 1.5% of 360,000 active | antagonist | inhibition, % at 3 µM;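 active means inhibition above a per-plate cutoff, the mean inhibition of test compounds on that plate plus 3 SD, cut at about 49% in these data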;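 further: 0% = DMSO plus EC80 beta-PEA response and 100% = DMSO alone without agonist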
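Test system – hTAAR1-expressing CHO RD-HGA16 cells, Gα16-coupled · Reagent – β-PEA at EC80 concentration, post-compound challenge · Compound dosing – 3 µM, single point · Timing – 140 s kinetic read after compound, 140 s after agonist · Detection – Fluo-8 intracellular calcium dye fluorescence, real-time kinetic reads · Control set – DMSO and EC80 PEA controls · Repeats – n of 1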
CHO parental Ca – ATP-evoked calcium signal inhibitors, parental CHO, primary screen, counter-screen for OX1R antagonist project, cell-based, fluorescence, Fluo-8 calcium dye; parental CHO-K1, ATP-induced calcium, Fluo-8 fluorescence; 0.63% of 330,000 active; inhibition, % at 5.6 µM;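 active means inhibition above that plate's mean sample inhibition plus 3 SD, cut at about 26% in these data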;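 further: 0% = ATP-challenged DMSO wells and 100% = DMSO wells without ATP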
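Material: Parental CHO cells | Reagent: ATP | Compound dosing: Single nominal dose of 5.6 µM per compound | Detection: Intracellular calcium via Fluo-8 no-wash fluorescent dye | Read-out: % inhibition of ATP-induced calcium mobilization | Benchmarks: Low control ATP plus DMSO, high control DMSO only | Replicates: Singlicate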
GPR7 antag – GPR7 receptor antagonists, primary screen, cell-based, fluorescence, single concentration | Neuropeptides B/W receptor type 1 (Homo sapiens), P48145 | GPR7-expressing cells, fluorescence antagonist assay | inhibition, % at 4.4 µM | 1.1% of 290,000 active; in the data active means inhibition above about 16%, passing the limit was not always enough;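 further: cells stimulated with the agonist NPW; 0% = agonist with vehicle and 100% = vehicle without agonist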
OX1R antag-1 – OX1R (HCRTR1) antagonists, primary screen, fluorescence, CHO/OX1R cells, Fluo-8 calcium, orexin A. inhibition, % at 5 µM. Orexin/Hypocretin receptor type 1 (Homo sapiens), O43613. Fluo-8 calcium fluorescence. AID 434989, 2010. 0.43% of 330,000 active;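 active means inhibition above its plate's threshold, mean inhibition of all tested compounds on the plate plus 3 SD, cut at about 37% in these data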;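 further: 0% = orexin A challenge wells and 100% = SB-334867-A antagonist wells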
Target sequence (O43613 whole entry, looked up): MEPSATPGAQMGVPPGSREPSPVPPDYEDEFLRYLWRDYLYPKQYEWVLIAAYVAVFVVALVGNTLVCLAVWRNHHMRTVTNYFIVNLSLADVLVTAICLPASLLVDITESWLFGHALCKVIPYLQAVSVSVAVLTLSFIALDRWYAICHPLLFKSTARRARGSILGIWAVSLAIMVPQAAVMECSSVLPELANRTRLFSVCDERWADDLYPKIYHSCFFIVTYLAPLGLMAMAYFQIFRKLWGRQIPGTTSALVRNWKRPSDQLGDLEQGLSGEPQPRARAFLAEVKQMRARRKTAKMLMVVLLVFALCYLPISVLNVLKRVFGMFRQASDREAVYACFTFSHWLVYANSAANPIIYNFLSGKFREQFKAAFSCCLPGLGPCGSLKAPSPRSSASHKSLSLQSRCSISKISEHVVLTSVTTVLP
OX1R antag-2 – antagonists of human orexin 1 receptor (OX1R). OX1R-expressing cells, FRET antagonist read-out. AID 485270, 2010. inhibition, % at 6.6 µM. Orexin/Hypocretin receptor type 1 (Homo sapiens), O43613. 1.8% of 330,000 active; in the data active means inhibition mostly above about 38%, no sharp cut-off; inactive means mostly below about 40%;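 further: 0% = agonist challenge alone and 100% = reference antagonist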
TAAR1 agonist – human TAAR1 agonists, primary screen, Fluo-8 calcium fluorescence, CHO RD-HGA16 cells; 0.99% of 360,000 active; vehicle wells 0%, saturating PEA agonist 100%; AID 624467, 2012; activation, % at 3 µM;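 active means activation above the mean activation of all test compounds in the run plus 3 SD, cut at about 38% in these data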
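Test system: RD-HGA16 (CHO) cells co-expressing Gα16 and hTAAR1 / Benchmarks: DMSO vehicle as 0%, PEA at EC100 as 100% / Repeats: no replicates (n 1) / Measure: % activation from peak over basal fluorescence ratio, DMSO-to-PEA scaled / Timing: 17-24 h plating, Fluo-8 75 min 37 °C, 30 min RT / Technique: kinetic Fluo-8 calcium fluorescence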
Starred values were filed as active, the others as inactive; / = not tested or not shown.

SMILES	TAAR1 antag	CHO parental Ca	GPR7 antag	OX1R antag-1	OX1R antag-2	TAAR1 agonist
O=c1cc(-c2ccccc2Cl)oc2c(NS(=O)(=O)c3cc(Cl)cc(Cl)c3O)ccc(O)c12	/	75*	13	43	70*	/
CC[C@@]1(O)C(=O)OCc2c1cc1n(c2=O)Cc2cc3c(CN(C)C)c(O)ccc3nc2-1	-6	-4	/	-16	46*	9
CCC(=O)Nc1ccc2c(c1)C(=O)c1ccccc1C2=O	4	-6	3	-11	37*	2
Cc1ccc(-c2cc3cccc[n+]3cc2-c2ccc(C)cc2)cc1	-1	-3	22*	5	33	-1
c1ccc(Cc2cnc(N3CCN(Cc4cccc(-c5ccsc5)n4)CC3)nc2)cc1	-24	/	/	/	/	1
O=C(Nc1ccc(Cl)cc1)c1cc2c(cc1O)[nH]c1ccccc12	12	72*	43*	55*	52*	8
COc1ccccc1CNC(=O)COC(=O)Cn1cnc2c1c(=O)n(C)c(=O)n2C	-15	/	/	/	/	5
O=C1Nc2ccccc2OCc2c1cccc2[N+](=O)[O-]	-15	1	6	-8	40*	3
CC1CN(CC(O)c2ccc(Br)cc2)CCO1 (stereo unspecified)	-18	/	/	/	/	0
COC(=O)C1=C(C)N(CC(C)C)C(=S)NC1c1ccc(Cl)cc1 (stereo unspecified)	-11	/	/	/	/	-2
COc1ccc(Cl)cc1C(=O)Nc1ccc(NC(C)=O)cc1	5	0	-5	3	29	0
CN(CC(=O)Nc1ccc(Cl)cc1)C(=O)CNC(=O)c1ccc(Br)o1	-11	-23	/	-8	9	17
C[C@H](NC(=O)C[C@@H]1C[C@@H]2c3cc(NC(=O)C4CCC4)ccc3O[C@@H]2[C@@H](CO)O1)c1ccccc1	4	/	/	/	/	3
c1ccc(CNc2nc(NCc3cccs3)nc3ccsc23)cc1	81*	/	/	/	/	52*
O=C(CSc1nc2ncc(Cl)cc2[nH]1)Nc1cccc(F)c1	14	4	-19	-14	47*	11
COc1ccc(CCC(=O)OCC(=O)Nc2sccc2C(N)=O)cc1OC	34	47*	/	46*	36*	16
CCCCCCC[C@@H](C/C=C/CCC(=O)N(C)C/C(=C/Cl)C/C(=C\C(=O)N1CC(OC)=CC1=O)OC)OC	7	34	/	57*	42*	-1
Nc1ccc(-c2cc(-c3cccc(N)c3)nc(-c3ccccc3)n2)cc1	-20	23	29*	9	1	1
CCCCCCC[C@@H](C/C=C/CCC(=O)N(C)C/C(=C/Cl)C/C(=C\C(=O)N1C[C@H](O)CC1=O)OC)OC	50*	41*	/	2	13	5
O=C(/C=C/c1ccccc1[N+](=O)[O-])NCc1cccnc1	-17	-4	-2	-12	61*	6
CCOc1ccc(C2=Nn3cnnc3SC2)cc1	1	-3	-9	-12	9	13
CCC(C)NS(=O)(=O)c1ccc(NC(=O)c2cccs2)cc1 (stereo unspecified)	9	2	-7	6	28	7
Cc1ccnc2nc(C(=O)OCC(=O)Nc3ccc([N+](=O)[O-])cc3Br)nn12	-3	-9	/	5	21	-1
COCCCNC(=O)CN(c1cc(OC)ccc1OC)S(=O)(=O)c1ccccc1	-1	-1	-1	16	53	5
COC(=O)Cc1nnn2c1[C@H](C)[C@@H](OC)c1cccc(Cl)c1-2	5	/	/	/	/	0
SMILES	TAAR1 antag	CHO parental Ca	GPR7 antag	OX1R antag-1	OX1R antag-2	TAAR1 agonist
c1ccc2[nH]c(CCCCc3nc4ccccc4[nH]3)nc2c1	-1	-23	-8	-26	3	38*
O=C1Nc2ccccc2N=C(c2ccc3c(c2)OCO3)C1N(CCc1ccccc1)C(=O)CSc1ncccn1 (stereo unspecified)	35	/	/	/	/	41*
CC(C)N(C(=O)COC(=O)c1ccc(Cl)s1)c1ccccc1	-16	-11	/	-8	6	6
CC(C)Cn1c(N)c(C(=O)COC(=O)CCc2nc3ccccc3c(=O)[nH]2)c(=O)n(C)c1=O	13	-25	/	-33	1	11
S=C1NCCOc2ccccc21	-26	/	/	/	/	1
O=S(=O)(Nc1cccnc1)c1ccc2c(c1)OCCO2	-1	4	20*	-17	13	12
CCOc1ccc(N)c(SSc2cc(OCC)ccc2N)c1	-7	47*	8	24	5	21
CCc1ccc(NC(=O)Nc2ccc3c(c2)N(C)C(=O)CS3)cc1	49*	14	-3	-13	21	6
Cc1cccn2c(=O)c3cc(C(=O)NCc4ccco4)c(=N)n(C4CCCCC4)c3nc12	/	-25	6	-16	35	/
O=C(C(=O)N1CCC(CNC(=O)c2cccnc2Cl)CC1)c1cc2ccccc2o1	-29	/	/	/	/	2
Cc1cc(C)n2nc(-c3sccc3-n3c(C)ccc3C)cc2n1	-6	-16	-15	33	76*	4
Fc1ccc(CNCc2ccccc2Cl)cc1	1	7	19*	-3	8	1
COc1cccc(CN(C)[C@H]2C[C@H]3c4[nH]c5ccccc5c4CCN3C[C@H]2[C@H](C)O)c1OC	-13	/	/	/	/	1
O=C(COc1ccccc1-c1ccccc1)Nc1ccc(S(=O)(=O)NCc2ccco2)cc1	61*	-3	5	20	47*	9
CCCCNC(=O)C1(C)CCN1C(=O)c1csnn1 (stereo unspecified)	-19	/	/	/	/	2
Cc1cc(C)cc(C(=O)N(Cc2ccco2)c2c(N)n(Cc3ccccc3)c(=O)[nH]c2=O)c1	-14	-17	/	-28	0	2
Nc1nc(O)c(N=Nc2ccc(S(N)(=O)=O)cc2)c(=O)[nH]1	-6	/	-1	/	/	0
